We go through seven compounds from ChEMBL document CHEMBL1123493, “Synthesis and antiviral activity of the carbocyclic analogues of 5-ethyl-2'-deoxyuridine and of 5-ethynyl-2'-deoxyuridine” (1986).

SMILES strings stand for the structures. In brackets after ≈: the same amount, converted by molar mass. Several values for one entry are separate records, joined by “and”; a condition that tells them apart may be missing. Equal entries are not always repeated.

Experiment [1] deals with Vero. The experiment in a line: (§1) Compound was tested for the inhibition of the replication of herpes simplex virus (HSV-2 strain MS) in vero cells in exp. No. 2. As to conditions: Chlorocebus sabaeus. The format is functional. In a few lines: (§2)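 Inhibition of virus-induced cytopathogenic effect was measured in Vero cells infected with TK⁺ HSV-1 strain 377 or TK⁺ HSV-2 strain MS, using a modified Ehrlich method. Activity is given as a virus rating, which weights both the degree of CPE inhibition and the cytotoxicity of the compound. Potency is given as the minimum inhibitory concentration (MIC₅₀).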

Experiment [2] deals with Vero. The experiment in a line: Compound was tested for the inhibition of the replication of herpes simplex virus (HSV-I strain 377) in vero cells in exp. No. 2. The format is functional. As to conditions: Chlorocebus sabaeus. In a few lines: as §2
Experiment [3] relates to Vero. The experiment in a line: Compound was evaluated for antiviral activity against Herpes Simplex Virus (HSV-1 strain 377) in vero cells in exp. No. 2. The format is functional, Chlorocebus sabaeus. An outline of the steps:
as §2

In experiment [4] the test system is Vero. The experiment is described as follows: Compound was evaluated for antiviral activity against Herpes Simplex Virus (HSV-2 strain MS) in vero cells in exp. No. 2. The format is functional, Chlorocebus sabaeus. In a few lines: as §2
The subject of experiment [5] is Vero. The experiment is described as §1. The format is functional. The following applies: Chlorocebus sabaeus. An outline of the steps: as §2
This is another data set of the same source.

Experiment [6] relates to Vero. The experiment in a line: Compound was tested for the inhibition of the replication of herpes simplex virus (HSV-I strain 377) in vero cells in exp. No. 1. The following applies: Chlorocebus sabaeus. The format is functional. An outline of the steps:
as §2

The test system of experiment [7] is Vero. The experiment in a line: Compound was tested for the inhibition of the replication of herpes simplex virus (HSV-2 strain MS) in vero cells in exp. No. 3. The format is functional. The following applies: Chlorocebus sabaeus. An outline of the steps: as §2
For experiment [8], the system named is Vero. The experiment in a line: Compound was tested for the inhibition of the replication of herpes simplex virus (HSV-I strain 377) in vero cells of in exp. No. 1. The format is functional. The following applies: Chlorocebus sabaeus. An outline of the steps: as §2
The subject of experiment [9] is Vero. The experiment in a line: Compound was evaluated for antiviral activity against Herpes Simplex Virus (HSV-2 strain MS) in vero cells in exp. No. 1. The format is functional, Chlorocebus sabaeus. In a few lines: as §2
Experiment [10] has as its system Vero. The experiment in a line: Compound was evaluated for antiviral activity against Herpes Simplex Virus (HSV-1 strain 377) in vero cells in exp. No. 3. The format is functional, Chlorocebus sabaeus. An outline of the steps: as §2
The subject of experiment [11] is Vero. The experiment in a line: Compound was evaluated for antiviral activity against Herpes Simplex Virus (HSV-1 strain 377) in vero cells in exp. No. 1. The format is functional, Chlorocebus sabaeus. In a few lines: as §2
Experiment [12] relates to Vero. The experiment is described as follows: Compound was tested for the inhibition of the replication of herpes simplex virus (HSV-I strain 377) in vero cells in exp. No. 3. The format is functional. The following applies: Chlorocebus sabaeus. An outline of the steps:
as §2

Experiment [13] deals with Vero. The experiment is described as follows: Compound was tested for the inhibition of the replication of herpes simplex virus (HSV-2 strain MS) in vero cells in exp. No. 1. The format is functional. As to conditions: Chlorocebus sabaeus. In a few lines:
as §2

Experiment [14] concerns Vero. The experiment is described as follows: Compound was evaluated for antiviral activity against Herpes Simplex Virus (HSV-2 strain MS) in vero cells in exp. No. 3. The format is functional, Chlorocebus sabaeus. In a few lines: as §2
The test system of experiment [15] is Vero. The experiment is described as follows: Compound was tested for the inhibition of the replication of herpes simplex virus (HSV-I strain 377) in vero cells of in exp. no. 2. The format is functional. The following applies: Chlorocebus sabaeus. An outline of the steps: as §2
Experiment [16] relates to Vero. The experiment is described as follows: Compound was tested for the inhibition of the replication of herpes simplex virus (HSV-2 strain MS) in vero cells in exp. no.2. The format is functional. The following applies: Chlorocebus sabaeus. An outline of the steps:
as §2

Experiment [17] concerns Vero. The experiment in a line: Compound was evaluated for antiviral activity against Herpes Simplex virus (HSV-2 strain MS) in exp. no. 1. The format is functional, Chlorocebus sabaeus.
Experiment [18] has as its system Vero. The experiment in a line: Compound was evaluated for antiviral activity against Herpes Simplex virus (HSV-2 strain MS) in exp. no. 2. The format is functional, Chlorocebus sabaeus.
In experiment [19] the test system is Vero. The experiment is described as follows: Compound was tested for the inhibition of the replication of herpes simplex virus (HSV-I strain 377) in vero cells of in exp. no. 1. The format is functional. The following applies: Chlorocebus sabaeus. An outline of the steps:
as §2

The subject of experiment [20] is Vero. The experiment is described as follows: Compound was tested for the inhibition of the replication of herpes simplex virus (HSV-I strain 377) in vero cells in exp. no. 1. The following applies: Chlorocebus sabaeus. The format is functional. In a few lines:
as §2

Experiment [21] has as its system Vero. The experiment is described as follows: Compound was evaluated for antiviral activity against Herpes Simplex virus (HSV-1 strain 377) in exp. no. 2. The format is functional, Chlorocebus sabaeus.
The subject of experiment [22] is Vero. The experiment is described as follows: Compound was tested for the inhibition of the replication of herpes simplex virus (HSV-2 strain MS) in vero cells in exp. no.1. The format is functional. The following applies: Chlorocebus sabaeus. An outline of the steps: as §2
Experiment [23] deals with Vero. The experiment in a line: Compound was evaluated for antiviral activity against Herpes Simplex Virus (HSV-1 strain 377) in vero cells in exp. no. 1. The format is functional, Chlorocebus sabaeus. An outline of the steps: as §2
Experiment [24] concerns Vero. The experiment in a line: Compound was evaluated for antiviral activity against Herpes Simplex Virus (HSV-1 strain 377) in vero cells in exp. no. 3. The format is functional, Chlorocebus sabaeus. In a few lines:
as §2

For experiment [25], the system named is Vero. The experiment is described as follows: Compound was tested for the inhibition of the replication of herpes simplex virus (HSV-I strain 377) in vero cells in exp. no. 3. The format is functional. The following applies: Chlorocebus sabaeus. An outline of the steps: as §2
Experiment [26] concerns Vero. The experiment in a line: Compound was evaluated for antiviral activity against Herpes Simplex Virus (HSV-2 strain MS) in vero cells in exp. no. 3. The format is functional, Chlorocebus sabaeus. An outline of the steps:
as §2

The species entered for experiment [27] is Oryctolagus cuniculus. The experiment is described as follows: Compound was tested for the inhibition of the replication of herpes simplex virus in vero cells of HSV-2 strain MS in rabbit kidney cells. The format is functional.
Experiment [28] is filed under the species Oryctolagus cuniculus. The experiment in a line: Compound was evaluated for antiviral activity against Herpes Simplex Virus (HSV-1 strain 377) in rabbit kidney cells. The format is functional.
The species entered for experiment [29] is Oryctolagus cuniculus. The experiment in a line: Compound was tested for the inhibition of the replication of herpes simplex virus (HSV-I strain 377) in rabbit kidney cells. The format is functional.
For experiment [30], the species on record is Oryctolagus cuniculus. The experiment in a line: Compound was evaluated for antiviral activity against HSV-2 strain MS in rabbit kidney cells. The format is functional.
Experiment [31] relates to Vero. The experiment is described as follows: Compound was evaluated for antiviral activity against Herpes Simplex Virus (HSV-2 strain MS) in vero cells in exp. no.2. The format is functional, Chlorocebus sabaeus. An outline of the steps:
as §2

For experiment [32], the system named is Vero. The experiment is described as follows: Compound was tested for the inhibition of the replication of herpes simplex virus (HSV-I strain 377) in vero cells in exp. no.1. The format is functional. As to conditions: Chlorocebus sabaeus. In a few lines:
as §2

The subject of experiment [33] is Vero. The experiment is described as follows: Compound was evaluated for antiviral activity against Herpes Simplex Virus (HSV-1 strain 377) in vero cells in exp. no.1. The format is functional, Chlorocebus sabaeus. An outline of the steps: as §2

For `CCc1cn([C@H]2C[C@H](O)[C@@H](CO)O2)c(=O)[nH]c1=O` [EDOXUDINE], the MIC50 in [1] was 140 µM (≈ 35.9 µg/mL); in [2] it was 20 µg/mL and 80 µM; in experiment [5] it was 37 µg/mL (≈ 144 µM). For the same compound, the VR in [3] worked out at 2.3; in [4], 2.2.
With `Nc1ncnc2c1ncn2[C@@H]1O[C@H](CO)[C@@H](O)[C@@H]1O` [VIDARABINE], the MIC50 in experiment [6] is 70 µM (≈ 18.7 µg/mL); in [7], 24 µg/mL and 90 µM; in [8] it was 18 µg/mL (≈ 67.4 µM); in experiment [2], 15 µg/mL and 60 µM; in experiment [5] it was 45 µg/mL and 170 µM; in experiment [12], 5 µg/mL and 20 µM. Also, the MIC50 in experiment [13] is 22 µg/mL and 80 µM. Also, the VR in experiment [9] is recorded as 1.7; in experiment [10], 2.4; in [3], 2; in [4], 1.3; in experiment [11], 2.1; in experiment [14] it was 1.2.
In the case of `CCc1cn(C2CC(O)C(CO)C2)c(=O)[nH]c1=O` (stereo not given), the MIC50 in experiment [15] was 70 µg/mL and 270 µM; in experiment [16], 180 µg/mL and 700 µM; in experiment [19], 45 µg/mL (≈ 177 µM); in experiment [20], 170 µM (≈ 43.2 µg/mL); in experiment [22], 230 µg/mL and 890 µM. Also, the VR in [17] came out at 1.1; in experiment [18], 1.1; in experiment [21] it was 2.1; in experiment [23] it was 2.4.
Turning to `C[Si](C)(C)CCc1cn([C@H]2C[C@H](O)[C@@H](CO)O2)c(=O)[nH]c1=O`, the results for the VR in experiment [24] and in [26] were 0.5 and 0.1, respectively. In addition, in experiment [25], the MIC50 is 320 µg/mL and 980 µM.
In the case of `Cc1cn([C@@H]2C[C@H](CO)[C@@H](O)C2)c(=O)[nH]c1=O`, the MIC50 worked out at 7 µg/mL (≈ 29.1 µM) in [27] and 0.8 µg/mL (≈ 3.33 µM) in experiment [29]. Also, the figures for the VR in experiment [28] and in [30] were 5.4 and 3.2, respectively.
Regarding `C#Cc1cn(C2CC(O)C(CO)C2)c(=O)[nH]c1=O` (stereo not given), the MIC50 in experiment [16] is 210 µg/mL and 830 µM; in experiment [32] it was 250 µg/mL and 990 µM. Also, the VR in experiment [31] stood at 1.1; in experiment [33], 0.9.
Turning to `CC(=O)OC[C@H]1O[C@@H](n2cc(C#C[Si](C)(C)C)c(=O)[nH]c2=O)C[C@@H]1OC(C)=O`, the VR in experiment [24] and in experiment [26] was 0 each time.
